Test results taken from ChEMBL document CHEMBL3228006, “Orally active esters of cephalosporin antibiotics. 3. Synthesis and biological properties of aminoacyloxymethyl esters of 7-[D(-)-mandelamido]-3-[[(1-methyl-1H-tetrazol-5-yl)thio]methyl]-3-cephem-4-carboxylic acid” (J Med Chem, 1979).

Key:
[1] = Chemical stability of the compound in phosphate buffer at pH 4.5 assessed as hydrolysis up to 60 mins by paper electrophoresis analysis; type: physicochemical; details: pH 4.5, 1 h
Summary of the method: (§1)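 Ester dissolved in buffer (pH 2.5, 4.5 or 6.0) at 37 °C; samples taken at 0, 20, 40, 60 min and run on paper electrophoresis strips at 400 V in 0.1 M pyridine-acetate buffer for 2 h, steamed, dried, spots seen under UV. Extent of hydrolysis estimated approximately by comparing visual UV zone intensity of ester versus parent acid.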

[2] = Chemical stability of the compound in phosphate buffer at pH 2.5 assessed as hydrolysis up to 60 mins by paper electrophoresis analysis; type: physicochemical; details: pH 2.5, 1 h; summary of the method: as §1
Blood = assay: Drug metabolism in mouse assessed as cefamandole level in blood using Micrococcus luteus ATCC 9341 as detecting organism at 17 mg/kg, po by disk-plate microbiology assay; type: ADME, organism-based; set-up: dose 17 mg/kg, route oral; details: in vivo
Summary of the method: (§2)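 Mice dosed orally at 17 mg/kg; cefamandole activity in blood or urine measured by disk-plate microbiological assay with Micrococcus luteus ATCC 9341 as detecting organism.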

[3] = Drug metabolism in mouse assessed as cefamandole level in small intestine using Micrococcus luteus ATCC 9341 as detecting organism at 17 mg/kg, po by disk-plate microbiology assay; type: ADME, organism-based; set-up: dose 17 mg/kg, route oral; details: in vivo
Streptococcus pyogenes = assay: Antibacterial activity against Streptococcus pyogenes C203 infected in po dosed Swiss mouse assessed as protection against bacterial infection administered 1 to 5 hrs after bacterial infection; type: functional
Summary of the method: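 Swiss white mice (13-15 g), groups of eight, infected ip with broth suspension of S. pyogenes C203 lethal to 100% of untreated mice in 24-48 h. Five groups per test received graduated oral doses at 1 and 5 h post-challenge. ED50 by Reed and Muench method from survivors at 7 days.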

[4] = Drug metabolism in mouse assessed as cefamandole level in urine using Micrococcus luteus ATCC 9341 as detecting organism at 17 mg/kg, po by disk-plate microbiology assay; type: ADME, organism-based; set-up: dose 17 mg/kg, route oral; details: in vivo; summary of the method: as §2
[5] = Chemical stability of the compound in phosphate buffer at pH 6 assessed as hydrolysis after 20 mins by paper electrophoresis analysis; type: physicochemical; details: for Stability: buffer, pH 6, 20 min; for degraded at 20 min: phosphate buffer, pH 6, read-out: Drug degradation; summary of the method: as §1

Row | SMILES | Stability [1] | Stability [2] | Drug metabolism (Blood) | Drug metabolism [3] | ED50 (Streptococcus pyogenes) | Drug metabolism [4] | Stability [5] | degraded at 20 min [5]
1 | Cl.Cn1nnnc1SCC1=C(C(=O)OCOC(=O)CN)N2C(=O)[C@@H](NC(=O)[C@H](O)c3ccccc3)[C@H]2SC1 | Unstable | Stable | metabolite_notdetected | metabolite_detected | 20.4 mg/kg | metabolite_notdetected | Unstable | 
2 | CC(C)[C@H](N)C(=O)OCOC(=O)C1=C(CSc2nnnn2C)CS[C@@H]2[C@H](NC(=O)[C@H](O)c3ccccc3)C(=O)N12.Cl | Unstable | Stable | metabolite_notdetected | metabolite_detected | 14.3 mg/kg | metabolite_notdetected | Unstable | 
3 | CC(C)C[C@H](N)C(=O)OCOC(=O)C1=C(CSc2nnnn2C)CS[C@@H]2[C@H](NC(=O)[C@H](O)c3ccccc3)C(=O)N12.Cl | Unstable | Stable |  |  | 10.4 mg/kg |  | Unstable | 
4 | CC[C@H](C)[C@H](N)C(=O)OCOC(=O)C1=C(CSc2nnnn2C)CS[C@@H]2[C@H](NC(=O)[C@H](O)c3ccccc3)C(=O)N12.Cl | Unstable | Stable |  |  | 8.6 mg/kg |  | Unstable | 
5 | Cl.Cn1nnnc1SCC1=C(C(=O)OCOC(=O)[C@@H](N)Cc2ccccc2)N2C(=O)[C@@H](NC(=O)[C@H](O)c3ccccc3)[C@H]2SC1 | Unstable | Stable |  |  | 15.3 mg/kg |  |  | 50%
6 | COC(=O)[C@H](N)CC(=O)OCOC(=O)C1=C(CSc2nnnn2C)CS[C@@H]2[C@H](NC(=O)[C@H](O)c3ccccc3)C(=O)N12.Cl | Unstable | Stable | metabolite_notdetected | metabolite_detected | 25.2 mg/kg | metabolite_notdetected |  | 20%
7 | Cn1nnnc1SCC1=C(C(=O)[O-])N2C(=O)[C@@H](NC(=O)[C@H](O)c3ccccc3)[C@H]2SC1.[Li+] |  |  |  |  | 12 mg/kg |  |  | 
